Calls of active or inactive are those of the source. No cut-off for these calls is given here.
Columns and labels:
[1] = tested on: Mus musculus; assay: Neurotoxicity in Kunming mouse at 100 mg/kg, ip after 4 hrs; format: toxicity, organism-based; set-up: dose 100 mg/kg, route intraperitoneal; settings: in vivo
Method in brief: (§1)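 Rotarod neurotoxicity in KunMing mice (18–22 g) trained on a 3.2 cm diameter rod at 10 rpm. Compounds in DMSO were given i.p. at 30, 100 and 300 mg/kg, three mice per dose, and tested at 0.5 h and 4 h after dosing.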

[2] = tested on: Mus musculus; assay: Anticonvulsant activity in Kunming mouse assessed as protection against maximal electric shock-induced seizures at 100 mg/kg, ip measured after 0.5 hrs; format: functional, organism-based; set-up: dose 100 mg/kg
Method in brief: (§2)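 KunMing mice (18–22 g), compounds dissolved in DMSO, given i.p. at 30, 100 and 300 mg/kg, three mice per dose. Current applied through corneal electrodes for 0.2 s at 0.5 h and 4 h after dosing. Protection is abolition of tonic hind-leg extension, scored as protected/tested.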

[3] = tested on: Mus musculus; assay: Anticonvulsant activity in Kunming mouse assessed as protection against maximal electric shock-induced seizures at 300 mg/kg, ip measured after 4 hrs; format: functional, organism-based; set-up: dose 300 mg/kg; method in brief: as §2
[4] = species: Mus musculus; assay: Protective index, ratio of TD50 for neurotoxicity in Kunming mouse to ED50 for inhibition of MES-induced seizures in Kunming mouse; format: functional
[5] = tested on: Mus musculus; assay: Anticonvulsant activity in Kunming mouse assessed as protection against maximal electric shock-induced seizures at 100 mg/kg, ip measured after 4 hrs; format: functional, organism-based; set-up: dose 100 mg/kg; method in brief: as §2
[6] = tested on: Mus musculus; assay: Anticonvulsant activity in Kunming mouse assessed as protection against maximal electric shock-induced seizures at 300 mg/kg, ip measured after 0.5 hrs; format: functional, organism-based; set-up: dose 300 mg/kg; method in brief: as §2
[7] = tested on: Mus musculus; assay: Anticonvulsant activity in Kunming mouse assessed as protection against maximal electric shock-induced seizures at 30 mg/kg, ip measured after 0.5 hrs; format: functional, organism-based; set-up: dose 30 mg/kg; method in brief: as §2
[8] = tested on: Mus musculus; assay: Anticonvulsant activity against maximal electric shock-induced seizures in ip dosed Kunming mouse assessed as median effective dose; format: functional
Method in brief: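 Phase-II MES test in KunMing mice (18–22 g), DMSO vehicle, corneal electrode stimulus 0.2 s. Groups of 10 mice got a range of i.p. doses until at least three points fell within 10–90% seizure protection, giving the median effective dose. Endpoint is abolition of tonic hind-leg extension.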

[9] = tested on: Mus musculus; assay: Anticonvulsant activity in Kunming mouse assessed as protection against maximal electric shock-induced seizures at 30 mg/kg, ip measured after 4 hrs; format: functional, organism-based; set-up: dose 30 mg/kg; method in brief: as §2
[10] = tested on: Mus musculus; assay: Neurotoxicity in Kunming mouse at 300 mg/kg, ip after 4 hrs; format: toxicity, organism-based; set-up: dose 300 mg/kg, route intraperitoneal; settings: in vivo; method in brief: as §1
[11] = Neurotoxicity in ip dosed Kunming mouse by rotarod test; format: toxicity, organism-based; settings: in vivo
Method in brief: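 Phase-II rotarod test in KunMing mice trained on a 3.2 cm rod at 10 rpm, DMSO vehicle. Groups of 10 mice got graded i.p. doses until at least three points fell within 10–90% minimal neurotoxicity, giving the median toxic dose.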

[12] = tested on: Mus musculus; assay: Neurotoxicity in Kunming mouse at 300 mg/kg, ip after 0.5 hrs; format: toxicity, organism-based; set-up: dose 300 mg/kg, route intraperitoneal; settings: in vivo; method in brief: as §1
[13] = tested on: Mus musculus; assay: Neurotoxicity in Kunming mouse at 100 mg/kg, ip after 0.5 hrs; format: toxicity, organism-based; set-up: dose 100 mg/kg, route intraperitoneal; settings: in vivo; method in brief: as §1

SMILES	Activity [1]	Activity [2]	Activity [3]	Ratio TD50/ED50 [4]	Activity [5]	Activity [6]	Activity [7]	ED50 [8]	Activity [9]	Activity [10]	TD50 [11]	Activity [12]	Activity [13]
O=C1CC(c2ccccc2Br)n2nccc2N1 (configuration not stated)	Non-toxic	Active	inactive	3.4	inactive	Active	inactive	39.4 mg/kg	inactive	Non-toxic	132 mg/kg	Toxic	
O=C1CC(c2ccc(Br)cc2)n2ncnc2N1 (configuration not stated)		inactive	inactive		inactive		inactive		inactive				
O=C1CC(c2cccc(Br)c2)n2ncnc2N1 (configuration not stated)	Non-toxic	Active	inactive	7	inactive	Active	inactive	84.9 mg/kg	inactive	Non-toxic	592 mg/kg	Non-toxic	Non-toxic
O=C1CC(c2ccccc2F)n2c(nc3ccccc32)N1 (configuration not stated)		inactive	inactive		inactive	inactive	inactive		inactive				
CCCCCCN1C(=O)CC(c2ccccc2)n2ncnc21 (configuration not stated)			inactive		inactive		inactive		inactive				
O=C1CC(c2ccccc2F)n2nccc2N1 (configuration not stated)	Non-toxic	Active	inactive	2.5	inactive	Active		47.3 mg/kg	inactive	Non-toxic	118 mg/kg	Toxic	
O=C1CC(c2ccccc2)n2ccnc2N1 (configuration not stated)	Non-toxic	Active	inactive	6.7	inactive	Active	inactive	68.2 mg/kg	inactive	Non-toxic	458 mg/kg	Non-toxic	Non-toxic
CCC1(c2ccccc2)C(=O)NC(=O)NC1=O [PHENOBARBITAL]								21.8 mg/kg					
O=C1CC(c2cccc(C(F)(F)F)c2)n2ncnc2N1 (configuration not stated)	Non-toxic	Active	inactive	2.9	inactive	Active	inactive	54.8 mg/kg	inactive	Non-toxic	158 mg/kg	Toxic	
O=C1CC(c2ccc(F)cc2)n2ncnc2N1 (configuration not stated)		inactive	inactive		inactive		inactive		inactive				
O=C1CC(c2cccc(Cl)c2)n2ncnc2N1 (configuration not stated)	Non-toxic	Active	inactive	11.2	inactive	Active	inactive	47.3 mg/kg	inactive	Non-toxic	528 mg/kg		Non-toxic
Cc1ccc(C2CC(=O)Nc3ncnn32)cc1 (configuration not stated)			inactive		inactive	Active	inactive		inactive				
O=C1CC(c2ccccc2)n2c(nc3ccccc32)N1 (configuration not stated)		inactive	inactive		inactive	inactive	inactive		inactive				
COc1ccccc1C1CC(=O)Nc2ncnn21 (configuration not stated)		inactive	inactive		inactive		inactive		inactive				
O=C1CC(c2ccccc2Cl)n2nccc2N1 (configuration not stated)	Non-toxic	Active	inactive	1.5	inactive	Active	inactive	63.4 mg/kg	inactive	Non-toxic	94.7 mg/kg	Toxic	
